From ChEMBL document CHEMBL1126882, “Orally active central dopamine and serotonin receptor ligands: 5-, 6-, 7-, and 8-[[trifluoromethyl)sulfonyl]oxy]-2-(di-n-propylamino)tetralins and the formation of active metabolites in vivo” (J Med Chem, 1993)
Calls of active or inactive are those of the source. No cut-off for these calls is given here.

Tests used:
[1] = target: T1, Dopamine receptor (Rattus norvegicus) (UniProt P25115+P19020+P30729+P18901+P61169); experiment: Effective dose for half-maximal decrease in the accumulation of DOPA in reserpinized rat brain hemispheral area by sc administration; Inactive; format: functional, organism-based
Method in brief: (§1)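 Male Sprague-Dawley rats (200-300 g) got reserpine 5 mg/kg sc 18 h before. The test drug (saline) was given sc or po (po rats fasted 18 h), with NSD 1015, 30 min before decapitation. DOPA and 5-HTP in limbic, striatal and hemispheral tissue were measured by HPLC-ED. ED50 (half-maximal decrease) was taken from 4-6-dose curves, with deviation estimated graphically from SEM.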

[2] = target: T1, Dopamine receptor (Rattus norvegicus); experiment: Effective dose for half-maximal decrease in the accumulation of DOPA in reserpinized rat brain limbic area by sc administration; Inactive; format: functional, organism-based; method in brief: as §1
[3] = system: Rattus norvegicus; experiment: post-synaptic agonistic effects by increase in locomotor activity at the dose of 0.08 umol/kg, sc in reserpinized rat; format: functional
Method in brief: (§2)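 Male Sprague-Dawley rats (200-300 g) given reserpine 5 mg/kg sc in the neck 18 h before testing. The test compound, in 0.9% saline, was given sc in the neck (n = 4-5). Rats were placed singly in photocell motility meters right after dosing. Counts were recorded over 30 min, alongside gross behavioural observation of 5-HT and DA signs. Statistics: ANOVA with Fischer's PLSD versus reserpine controls.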

[4] = target: T1, Dopamine receptor (Rattus norvegicus); experiment: Effective dose for half-maximal decrease in the accumulation of DOPA in reserpinized rat brain limbic area by po administration; format: functional, organism-based; method in brief: as §1
[5] = target: T1, Dopamine receptor (Rattus norvegicus); experiment: Effective dose for half-maximal decrease in the accumulation of DOPA in reserpinized rat brain striatal area by sc administration; Inactive; format: functional, organism-based; method in brief: as §1
[6] = target: T1, Dopamine receptor (Rattus norvegicus); experiment: Effective dose for half-maximal decrease in the accumulation of DOPA in reserpinized rat brain striatal area by sc administration; format: functional, organism-based; method in brief: as §1
[7] = target: T2, 5-hydroxytryptamine receptor 1A (Rattus norvegicus, UniProt P19327); experiment: (§3) Binding affinity against 5-hydroxytryptamine 1A receptor in homogenated rat brain tissue, using by [3H]8-OH-DPAT as radioligand; format: tissue-based
T2 sequence (P19327 whole entry): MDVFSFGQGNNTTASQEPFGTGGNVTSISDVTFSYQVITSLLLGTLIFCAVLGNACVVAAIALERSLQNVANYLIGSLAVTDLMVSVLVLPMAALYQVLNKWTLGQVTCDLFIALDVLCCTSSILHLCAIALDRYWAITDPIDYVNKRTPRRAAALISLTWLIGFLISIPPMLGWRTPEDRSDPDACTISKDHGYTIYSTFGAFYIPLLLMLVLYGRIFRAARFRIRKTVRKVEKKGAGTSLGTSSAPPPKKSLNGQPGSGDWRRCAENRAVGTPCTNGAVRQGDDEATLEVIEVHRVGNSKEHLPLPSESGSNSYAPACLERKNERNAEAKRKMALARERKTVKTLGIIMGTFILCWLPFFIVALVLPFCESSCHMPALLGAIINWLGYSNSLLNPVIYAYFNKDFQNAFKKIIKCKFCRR
Method in brief: (§4)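 Rat brain homogenate was washed and preincubated in 50 mM Tris (pH 8.0) containing NaCl, CaCl2 and MgCl2, plus 10 μM pargyline. Nonspecific binding was defined with 10 μM 5-HT. Six drug concentrations (10⁻⁴-10⁻⁹ M) were tested, triplicate or single run. IC50 came from a semilog plot with linear regression.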

[8] = target: T1, Dopamine receptor (Rattus norvegicus); experiment: Effective dose for half-maximal decrease in the accumulation of DOPA in reserpinized rat brain striatal area by po administration; format: functional, organism-based; method in brief: as §1
[9] = target: T1, Dopamine receptor (Rattus norvegicus); experiment: Effective dose for half-maximal decrease in the accumulation of DOPA in reserpinized rat brain hemispheral area by po administration; format: functional, organism-based; method in brief: as §1
[10] = system: Rattus norvegicus; experiment: Effective dose for half-maximal decrease in the accumulation of 5-hydroxytryptophan (5-HTP) in reserpinized rat brain striatal area by po administration; Inactive; format: functional, organism-based; method in brief: as §1
[11] = target: T1, Dopamine receptor (Rattus norvegicus); experiment: Effective dose for half-maximal decrease in the accumulation of DOPA in reserpinized rat brain limbic area by sc administration; format: functional, organism-based; method in brief: as §1
[12] = species on record: Rattus norvegicus; experiment: DA agonist induced behavior was charecterised by increased locomotion, sniffing and licking.++ indicates high intensity of behavioral effect; format: functional, organism-based; method in brief: as §2
[13] = system: Rattus norvegicus; experiment: Effective dose for half-maximal decrease in the accumulation of 5-hydroxytryptophan (5-HTP) in reserpinized rat brain hemispheral area by po administration; Inactive; format: functional, organism-based; method in brief: as §1
[14] = system: Rattus norvegicus; experiment: Effective dose for half-maximal decrease in the accumulation of 5-hydroxytryptophan (5-HTP) in reserpinized rat brain limbic area by po administration; Inactive; format: functional, organism-based; method in brief: as §1
[15] = Effective dose for half-maximal decrease in the accumulation of 5-hydroxytryptophan (5-HTP) in reserpinized rat brain limbic area by po administration; format: functional; method in brief: as §1
[16] = Effective dose for half-maximal decrease in the accumulation of 5-hydroxytryptophan (5-HTP) in reserpinized rat brain striatal area by po administration; format: functional; method in brief: as §1
[17] = target: T1, Dopamine receptor (Rattus norvegicus); experiment: Effective dose for half-maximal decrease in the accumulation of DOPA in reserpinized rat brain hemispheral area by po administration; Inactive; format: functional, organism-based; method in brief: as §1
[18] = Effective dose for half-maximal decrease in the accumulation of 5-hydroxytryptophan (5-HTP) in reserpinized rat brain limbic area by sc administration; format: functional; method in brief: as §1
[19] = Effective dose for half-maximal decrease in the accumulation of 5-hydroxytryptophan (5-HTP) in reserpinized rat brain hemispheral area by sc administration; format: functional; method in brief: as §1
[20] = Effective dose for half-maximal decrease in the accumulation of 5-hydroxytryptophan (5-HTP) in reserpinized rat brain striatal area by sc administration; format: functional; method in brief: as §1
[21] = target: T2, 5-hydroxytryptamine receptor 1A; experiment: as §3; format: tissue-based; remark: listed apart in the source
Method in brief: as §4, with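 “pargyline. It was incubated with 1 nM [3H]-8-OH-DPAT (final) for 15 min at 37 °C, then vacuum-filtered and counted by scintillation.” for “pargyline.”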

[22] = Effective dose for half-maximal decrease in the accumulation of 5-hydroxytryptophan (5-HTP) in reserpinized rat brain hemispheral area by po administration; format: functional; method in brief: as §1
[23] = target: D(2) dopamine receptor (Rattus norvegicus, UniProt P61169); experiment: Binding affinity against dopamine receptor D2 in homogenated rat brain tissue, using by [3H]spiperone as radioligand; format: tissue-based
Sequence of D(2) dopamine receptor (P61169 whole entry): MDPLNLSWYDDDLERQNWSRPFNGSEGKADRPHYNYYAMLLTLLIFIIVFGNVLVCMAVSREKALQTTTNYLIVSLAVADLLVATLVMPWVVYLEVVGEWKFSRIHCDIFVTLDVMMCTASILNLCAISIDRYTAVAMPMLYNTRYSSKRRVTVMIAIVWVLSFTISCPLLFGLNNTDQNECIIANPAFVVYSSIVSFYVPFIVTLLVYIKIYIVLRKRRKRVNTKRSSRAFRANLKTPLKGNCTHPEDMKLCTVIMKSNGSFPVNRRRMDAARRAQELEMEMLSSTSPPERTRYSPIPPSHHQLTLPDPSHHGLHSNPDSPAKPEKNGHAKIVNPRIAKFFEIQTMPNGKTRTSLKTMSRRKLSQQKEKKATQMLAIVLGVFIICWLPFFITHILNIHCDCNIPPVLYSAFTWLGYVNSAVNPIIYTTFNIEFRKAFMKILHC
Method in brief: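 Rat striatal membranes were prepared in 50 mM potassium phosphate (pH 7.4). They were incubated with 0.5 nM [3H]spiperone (3 mg original tissue) for 10 min at 37 °C. Specific binding was defined with 10 μM 6,7-ADTN. Six drug concentrations (10⁻⁴-10⁻⁹ M) were tested, in triplicate or in a single experiment.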

In the case of `CCCN(CCC)C1CCc2c(O)cccc2C1` (stereo not drawn) [5-OH-DPAT], the ED50 [1] is reported as “inactive”, the ED50 [2] is reported as “inactive” and the Counts/30 [3] is reported as 60 min. For the same molecule, the ED50 [4] was 0.7 µmol/kg, the ED50 [5] was “inactive” and the ED50 [6] was 0.01 µmol/kg. For the same molecule, the Ki [7] was 1040 nM, the ED50 [8] was 0.5 µmol/kg and the ED50 [9] was 4 µmol/kg. For the same molecule, the ED50 [10] was “inactive”, the ED50 [11] was 0.01 µmol/kg and the Behavioral observation [12] was “Active”. For the same molecule, the ED50 [13] was “inactive” and the ED50 [14] was “inactive”.

With `CCCN(CCC)C1CCc2cccc(OC)c2C1` (stereo not drawn) the ED50 [1] was “inactive”, the ED50 [2] was “inactive” and the ED50 [15] was 3.2 µmol/kg. The ED50 [4] was 5.5 µmol/kg, the ED50 [16] was 3.2 µmol/kg and the ED50 [17] was “inactive”. For the same molecule, the ED50 [5] was “inactive”, the ED50 [18] was 0.3 µmol/kg and the ED50 [19] was 0.2 µmol/kg. For the same molecule, the ED50 [20] was 0.3 µmol/kg, the Ki [21] was 10 nM and the ED50 [8] was 12.5 µmol/kg. The ED50 [22] was 2.3 µmol/kg and the Ki [23] was 160 nM.
